Measured values reported in ChEMBL document CHEMBL1221392, “Synthesis and cytotoxic potential of heterocyclic cyclohexanone analogues of curcumin” (Bioorg Med Chem, 2010).
pEC50, pIC50: −log10 of the molar value. The source made the active and inactive calls. No cut-off for these calls is given here.

Tests used:
[1] = Inhibition of NF-kappaB activation in human K562 cells; type: cell-based
In short: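 K562 cells electroporated with 5 µg each of a 5× NF-κB-site firefly luciferase reporter and a Renilla phRG-TK plasmid per 2.5 × 10⁶ cells. After 24 h they were resuspended at 1 × 10⁶/ml in RPMI 1640 with 0.1% FCS. Cells were then incubated 30 min before a concentration series was added. Read-out by dual luciferase; IC₅₀ reported.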

[2] = test system: MDA-MB-231; assay: Cytotoxicity against human MDA-MB-231 cells after 5 days by SRB assay; settings: MDA-MB-231, 5 days
[3] = test system: MDA-MB-468; assay: Cytotoxicity against human MDA-MB-468 cells after 5 days by SRB assay; settings: MDA-MB-468, 5 days
[4] = test system: SK-BR-3; assay: Cytotoxicity against human SKBR3 cells after 5 days by SRB assay; settings: SK-BR-3, 5 days
[5] = test system: MDA-MB-231; assay: Induction of apoptosis in human MDA-MB-231 cells assessed as increase in number of apoptotic cells at 2 uM by FACScalibur flow cytometry; type: functional, cell-based
In short: (§1)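 Cells seeded at 2 × 10⁵/well in DMEM/HamF12 with 5% FBS and antibiotics, then treated for 12, 18, 24 or 36 h against a 0.1% DMSO vehicle. Staining was Annexin-V-FLUOS/propidium iodide, read by flow cytometry, as apoptotic cells % of total. Mean ± SEM from three independent experiments in triplicate, two-way ANOVA with Bonferroni post-test.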

[6] = test system: MDA-MB-231; assay: Induction of apoptosis in human MDA-MB-231 cells assessed as increase in number of apoptotic cells at 2 to 3 uM after 18 hrs by FACScalibur flow cytometry; type: functional
[7] = test system: MDA-MB-231; assay: Induction of apoptosis in human MDA-MB-231 cells assessed as increase in number of apoptotic cells at 2 to 3 uM after 36 hrs by FACScalibur flow cytometry; type: functional
[8] = test system: MDA-MB-231; assay: Induction of apoptosis in human MDA-MB-231 cells assessed as increase in number of apoptotic cells at 1 uM by FACScalibur flow cytometry; type: functional, cell-based; in short: as §1

Row | Structure (SMILES) | pIC50 [1] | pEC50 [2] | other results
1 | CN1C/C(=C\c2cccnc2)C(=O)/C(=C/c2cccnc2)C1 | 6.10 | 5.68 | –
2 | O=C1/C(=C/c2cccs2)CCC/C1=C\c1cccs1 [TENYLIDONE] | < 3.70 | < 4.52 | –
3 | COc1cc(/C=C2\CCC/C(=C\c3ccc(O)c(OC)c3)C2=O)ccc1O [CYCLOVALONE] | 5.00 | 5.59 | –
4 | CN1C2CCC1/C(=C\c1ccncc1)C(=O)/C2=C/c1ccncc1 | 5.82 | 5.96 | pEC50 [3]: 6.22; pIC50 [4]: 6.15
5 | CN1C2CCC1/C(=C\c1cccnc1)C(=O)/C2=C/c1cccnc1 | 5.40 | 4.89 | –
6 | O=C1/C(=C/c2cccnc2F)CCC/C1=C\c1cccnc1F | 5.42 | 5.49 | –
7 | CN1C/C(=C\c2ccncc2)C(=O)/C(=C/c2ccncc2)C1 | 6.00 | 6.10 | Activity [5]: Active; pEC50 [3]: 6.30; pIC50 [4]: 6.22
8 | O=C1/C(=C/c2ccncc2)CCC/C1=C\c1ccncc1 | 5.60 | 5.96 | Activity [6]: <20%; pEC50 [3]: 5.72; pIC50 [4]: 6.70; Activity [7]: 40%
9 | CN1C/C(=C\c2nccn2C)C(=O)/C(=C/c2nccn2C)C1 | 4.33 | < 4.52 | –
10 | COc1cc(F)c(/C=C2\CN(C)C/C(=C\c3cc(OC)c(OC)cc3F)C2=O)cc1OC | 5.40 | 5.42 | –
11 | COc1cc(/C=C/C(=O)CC(=O)/C=C/c2ccc(O)c(OC)c2)ccc1O [CURCUMIN] | 4.82 | 5.12 | pEC50 [3]: 5.01; pIC50 [4]: 5.62
12 | COc1ccc(OC)c(/C=C2\CCC/C(=C\c3cc(OC)ccc3OC)C2=O)c1 | < 3.70 | < 5.00 | –
13 | CN1C/C(=C\c2cccs2)C(=O)/C(=C/c2cccs2)C1 | < 3.70 | < 4.52 | –
14 | COc1cc(/C=C2\CCC/C(=C\c3cc(OC)c(OC)c(OC)c3)C2=O)cc(OC)c1OC | – | < 4.52 | –
15 | O=C1/C(=C/c2ccnc(F)c2)CCC/C1=C\c1ccnc(F)c1 | 5.66 | 5.48 | –
16 | O=C1/C(=C/c2cccnc2)CCC/C1=C\c1cccnc1 | 5.60 | 5.82 | Activity [6]: <20%
17 | COc1cc(/C=C2\CN(C)C/C(=C\c3cc(OC)c(OC)c(OC)c3)C2=O)cc(OC)c1OC | 6.05 | 6.52 | pEC50 [3]: 6.52; Activity [8]: Active; pIC50 [4]: 6.40
18 | O=C1/C(=C/c2cccnc2)CC/C1=C\c1cccnc1 | 4.47 | 5.07 | –
19 | COc1cc(/C=C2/C(=O)/C(=C/c3cc(OC)c(OC)c(OC)c3)C3CCC2N3C)cc(OC)c1OC | < 3.70 | < 4.52 | –
20 | Cn1ccnc1/C=C1\CCC/C(=C\c2nccn2C)C1=O | 4.32 | 5.72 | –
21 | COc1ccc(OC)c(/C=C2\CN(C)C/C(=C\c3cc(OC)ccc3OC)C2=O)c1 | 5.20 | 5.96 | pEC50 [3]: 5.96; pIC50 [4]: 5.96
22 | Cn1cccc1/C=C1\CCC/C(=C\c2cccn2C)C1=O | < 3.70 | < 4.52 | –
